CAL PDZ FP-1 – CAL PDZ (human) peptide binding inhibition. Q9HD26. purified CAL PDZ, TMR-peptide fluorescence polarization, 1 h. inhibition, % at 24.9 µM. 300,000 tested, 0.92% active;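 active = mean inhibition of at least 30% with at least half of replicates also reaching 30%; inconclusive = no clear call, values can overlap the other calls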
Rtt109 Vps75 – C. albicans Rtt109 histone acetyltransferase inhibition | inhibition, % at 34.9 µM | AID 540336 | purified Rtt109/Vps75, ThioGlo CoA-SH fluorescence, 4 h | Q5AAJ8 | 330,000 tested, 0.16% active;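 active = inhibition of at least 50% in every replicate; inconclusive = best replicate reaches 50% inhibition but some replicates fall short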
Target sequence (Q5AAJ8 whole entry, looked up): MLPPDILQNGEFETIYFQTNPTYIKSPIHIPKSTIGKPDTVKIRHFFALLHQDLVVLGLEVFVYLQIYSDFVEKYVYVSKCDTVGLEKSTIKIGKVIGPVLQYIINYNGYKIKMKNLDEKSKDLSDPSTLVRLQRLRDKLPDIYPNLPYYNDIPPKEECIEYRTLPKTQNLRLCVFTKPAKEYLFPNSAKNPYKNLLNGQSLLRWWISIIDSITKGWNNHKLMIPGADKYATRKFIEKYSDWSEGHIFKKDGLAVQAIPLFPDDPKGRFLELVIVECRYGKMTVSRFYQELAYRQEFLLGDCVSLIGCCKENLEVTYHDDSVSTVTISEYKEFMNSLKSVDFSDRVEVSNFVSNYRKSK
CAL PDZ FP-2 – blocks peptide binding to human CAL PDZ domain | Q9HD26 | purified CAL PDZ, TMR-peptide fluorescence polarization, 1 h | inhibition, % at 20 µM | 330,000 tested, 0.02% active;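 active = highest replicate inhibition of at least 40%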
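Material: tagged CAL PDZ protein CerCALP, purified; buffer or medium: sodium phosphate/NaCl buffer pH 7.4 with TCEP, IgG, Thesit; also added: fluorescent TMR peptide probe; schedule: 1 h incubation at room temperature before polarization reading; technique: fluorescence polarization from S- and P-plane intensities, G-factor corrected; control set: unlabelled peptide and DMSO controls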
ALR H2O2 inh – human ALR oxidase inhibition via reduced H2O2; purified ALR, DTT oxidation, H2O2 HRP-luminol luminescence; 290,000 tested, 3.8% active; AID 485317; P55789; inhibition, % (concentration not given with the values);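 active = mean replicate inhibition above about 79%, with every replicate also reaching it, limit read from the data; inconclusive = only one of the two criteria met; inactive = mean below limit and not every replicate reaching it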
Target sequence (P55789 whole entry, looked up): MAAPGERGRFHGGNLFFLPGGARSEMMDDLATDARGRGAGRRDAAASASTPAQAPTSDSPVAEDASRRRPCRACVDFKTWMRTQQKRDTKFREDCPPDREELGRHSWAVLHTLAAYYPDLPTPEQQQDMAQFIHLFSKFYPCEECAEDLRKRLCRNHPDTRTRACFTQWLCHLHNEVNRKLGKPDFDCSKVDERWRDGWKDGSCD
DYRK1A inh – blocks rat Dyrk1A kinase activity; Q63470; inhibition, % at 12.5 µM; 310,000 tested, 0.43% active; ADP-Glo luminescence, NFATc1 peptide; AID 504441; in the data active = inhibition above about 50%
Each line names hits and unclear results; the compound was inactive in the other large screens. The list is not random: actives were taken first. Their share in the collection is about 4.3%.

COc1ccc(/C=N/NC(=O)c2ccc(CSc3nc(C)cc(C)n3)cc2)cc1O	ALR H2O2 inh 77
O=C(CCN1C(=O)/C(=C/c2ccccc2F)SC1=S)Nc1cccnc1	none
CCCN(CCC)CCNC(=O)CS(=O)Cc1nc(-c2ccc(C)cc2)oc1C (stereo not drawn)	ALR H2O2 inh 98
CC(C)(C)CC(=O)N1CCN(Cc2ccc3c(c2)OCO3)CC1	CAL PDZ FP-1 37.7
CCOC(=O)CNC(=S)N(CCCN1CCCC1)Cc1cccs1	ALR H2O2 inh 99 (no result: Rtt109 Vps75)
O=C(c1ccccc1)N1CCN(Cc2ccccc2)CC1	none (no result: Rtt109 Vps75)
COc1cc(O)ccc1C(=O)CCc1ccc(O)cc1	ALR H2O2 inh 99.3
COC(=O)c1c(NC(=O)C2CC=CCC2C(=O)O)sc(C(N)=O)c1C (stereo not drawn)	ALR H2O2 inh 99 (no result: CAL PDZ FP-1)
O=c1cc(CO)oc(C(Nc2ccccn2)c2ccsc2)c1O (stereo not drawn)	none (no result: CAL PDZ FP-1, Rtt109 Vps75, CAL PDZ FP-2, DYRK1A inh)
CCn1c(SCC(=O)NCCc2ccccc2)nc2sc3c(c2c1=O)CCN(C)C3	none (no result: ALR H2O2 inh)
COc1cccc(-n2nnnc2SCC(=O)Nc2cccc(NC(C)=O)c2)c1	none
O=C(CSc1nc2nn(-c3ccccc3)c(=O)c-2c2n1CCCCC2)Nc1cccc(F)c1	none (no result: DYRK1A inh)
COc1ccc(C/C(C)=N/NC(=S)Nc2ccc(Cl)cc2)cc1	none (no result: ALR H2O2 inh)
O=C(CSCc1ccc(C(=O)O)cc1)Nc1ccc2ccccc2c1	ALR H2O2 inh 98.9
Cc1ccc(NC(=O)C=NOCC(=O)Nc2cc(C)cc(C)c2)cc1	none (no result: DYRK1A inh)
CCOc1cc(/C=N/NC(=O)C(OC)c2ccccc2)ccc1O (stereo not drawn)	ALR H2O2 inh 99.7 (no result: CAL PDZ FP-1)
COc1ccc(OCC(=O)N2CCC(n3nccc3NC(=O)C3CC3)CC2)cc1	none
CC(Oc1ccc(F)cc1)C(=O)Nc1ccc(N2CCOCC2)cc1N1CCOCC1 (stereo not drawn)	ALR H2O2 inh inconclusive
COCCCNc1nc(-c2ccc(Cl)cc2)nc2ccccc12	none
Cc1ccc(SCc2nc(N)nc(Nc3ccccc3C)n2)c(C)c1	none
Oc1ccccc1Cc1c(O)ccc2ccccc12	ALR H2O2 inh 91.1
O=C(CN1C(=O)S/C(=C\C=C\c2ccccc2)C1=O)Nc1ccccc1C(=O)O	ALR H2O2 inh 97
CCN(C(=O)COc1ccccc1)C1CCCCC1	none (no result: DYRK1A inh)
COc1ccc(C2CC(c3ccccc3)=NN2C(=O)CN2CCN(Cc3ccccc3)CC2)cc1 (stereo not drawn)	none (no result: CAL PDZ FP-1, ALR H2O2 inh)
CCCCOc1ccc(C(=O)N2CCN(CC(=O)Nc3ccc(C)cc3)CC2)cc1OC	none
CCOC(=O)C1=CN(Cc2ccco2)S(=O)(=O)N(CC)C1c1ccc(C(F)(F)F)cc1 (stereo not drawn)	CAL PDZ FP-1 78.5 (no result: ALR H2O2 inh)
Cc1ccc(Nc2cc(C)c3ccc(O)cc3n2)cc1C	ALR H2O2 inh 88
COc1ccc(CCNCC(=O)Nc2ccc(OC(F)(F)F)cc2)cc1OC	none
O=C1OCC(CO)(CO)N=C1NNc1ccccc1Cl	ALR H2O2 inh 99.4
Cc1nnc2n(c1=O)N=C(c1ccc(Cl)cc1)CS2	ALR H2O2 inh 99.2
COc1cc(/C=N/n2c(-c3cc(C)[nH]n3)n[nH]c2=S)cc(OC)c1OC	CAL PDZ FP-1 33.7
O=C(O)[C@H]1CCCC[C@H]1C(=O)Nc1ccc(Nc2ccccc2)cc1	ALR H2O2 inh 98
Cc1cc(NC(=O)c2c(Br)c(C)nn2C)no1	CAL PDZ FP-1 82.7
COc1cc(/C=N/NC(=O)CCC(=O)Nc2ccc(F)cc2)ccc1O	none
COc1cc(O)c2c(=O)c3c(O[C@H]4O[C@@H](CO)[C@H](O)[C@@H](O)[C@@H]4O)ccc(O)c3oc2c1	none
CCOc1ccc(C(c2c(O)nc(SC)n(C)c2=O)c2c(O)nc(SC)n(C)c2=O)cc1	ALR H2O2 inh 97.7 (no result: CAL PDZ FP-1)
CCOC(=O)C1CCCN(C(=O)c2ccc3ncsc3c2)C1 (stereo not drawn)	ALR H2O2 inh 96 (no result: CAL PDZ FP-1, DYRK1A inh)
CCCc1cc(=O)[nH]c(SCc2nc3ccc([N+](=O)[O-])cc3[nH]2)n1	ALR H2O2 inh 98.7
COc1ccc(NC2CCCN(Cc3cccc4cnccc34)C2)cc1 (stereo not drawn)	none (no result: ALR H2O2 inh)
c1cncc(CSc2ccc(-c3ccc4c(c3)OCO4)nn2)c1	CAL PDZ FP-1 46.2
CCN1C(=O)/C(=C\N(C)C)c2ccccc21	none (no result: ALR H2O2 inh)
O=C(NCc1ccco1)c1sc(=S)n2c1[nH]c(=O)c1ccccc12	ALR H2O2 inh 98 (no result: CAL PDZ FP-1)
COc1ccc(C/C(C)=N/NC(=S)Nc2ccccc2)cc1	ALR H2O2 inh 81.6 (no result: Rtt109 Vps75)
CCc1c(C2(O)CCCCC2)[nH]c2cc(C(F)(F)F)ccc12	none
CSc1ccccc1NC(=O)CSCc1nc2sc(C)c(C)c2c(=O)[nH]1	none
C=CCn1c(SCc2csc(-c3ccc(Cl)cc3)n2)nnc1-c1ccccc1OC	ALR H2O2 inh 81.5
O=C(Nc1ccc(Br)cc1Br)C1CC(=O)N(Cc2ccccc2)C1 (stereo not drawn)	none
O=C(CNS(=O)(=O)c1cccc(F)c1)OCC(=O)N1CCCC1=O	none
COC(=O)c1ccc(NC(=S)Nc2ccc(O)cc2)cc1	ALR H2O2 inh 99.1
COc1cccc(-c2nc(CS(=O)(=O)CC(=O)NCCCOC(C)C)c(C)o2)c1	ALR H2O2 inh 94
CC(=O)c1cc(NC(=O)c2cccc(C(F)(F)F)c2)c(=O)oc1C	ALR H2O2 inh inconclusive
Cc1ccc2nc(-c3ccc(N)cc3)sc2c1	none (no result: CAL PDZ FP-1)
O=C(NC(=S)Nc1cccc2c(O)cccc12)c1ccco1	ALR H2O2 inh 99
O=C1Nc2ccccc2/C1=N/N=C/c1cccc(O)c1	none (no result: ALR H2O2 inh)
C=CCSC1=N/C(=C\C=C\c2ccco2)C(=O)S1	ALR H2O2 inh 98.7
COc1ccc(-c2[nH]ncc2-c2ccc(Cl)cc2)c(O)c1	none
O=C1N/C(=N/O)S/C1=C\c1ccccc1-n1cccn1	ALR H2O2 inh 93 (no result: DYRK1A inh)
O=C(CSc1nnc(CNC(=O)c2ccc(F)cc2)o1)NCc1ccc2c(c1)OCO2	none (no result: DYRK1A inh)
CCOC(=O)c1ccc(NC(=O)CN2C(=O)CSC2=O)cc1	ALR H2O2 inh 100
Cc1cc(NC(=O)COC(=O)CCNS(=O)(=O)c2c(Cl)cccc2Cl)no1	none
Cc1cccc(C(=O)Nc2ccc(C(=O)N3CCCCC3C)cc2)c1 (stereo not drawn)	none
N#Cc1c(Cl)nc2c(c1C#N)CCCC2	ALR H2O2 inh 97
COc1cc(/C=N/NC(=O)c2ccc(CSc3nncn3C)cc2)cc(OC)c1O	ALR H2O2 inh 100 (no result: DYRK1A inh)
O=C(O)CCNS(=O)(=O)c1ccc2c(c1)OCCCO2	none (no result: DYRK1A inh)
CCn1c(=O)cc(SCC(=O)NCc2ccc(C)o2)c2ccccc21	ALR H2O2 inh 98 (no result: CAL PDZ FP-2)
C=CCOc1ccccc1CN1CCCC(CCC(=O)N(C)CCc2ccccn2)C1 (stereo not drawn)	none
O=C(NNS(=O)(=O)c1ccc(F)cc1)c1ccccc1F	CAL PDZ FP-1 40.9
CCCCC(=O)Nc1cc(OC)c(NC(=S)Nc2ccc(OC)cc2)cc1OC	none (no result: ALR H2O2 inh)
O=C(CN1CCN(C(=O)C2CCCO2)CC1)Nc1ccc(Cl)c(Cl)c1 (stereo not drawn)	none (no result: CAL PDZ FP-1)

Source: PubChem BioAssay
